Values after ≈ are worked out from the molar mass of the structure shown. Where a SMILES comes first, the peptide text is derived from it. [ ]: non-standard residue; d: D form. Dap = NC[C@H](N)C(=O)O
Assays:
Acinetobacter baumannii [1] = experiment: Ratio of MIC for Acinetobacter baumannii 649 measured in presence of 25% human serum to MIC for Acinetobacter baumannii 649 in absence of 25% human serum; assay type: functional
Outline: (§1)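 Blood strain 649 was tested by MH broth microdilution with and without 25% (v/v) human serum added to the medium. The test used a final inoculum of 5 × 10^5 cfu/mL and incubation at 37 °C. The ratio is the MIC in serum over the MIC in MH alone.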

Acinetobacter baumannii [2] = experiment: Antibacterial activity against Acinetobacter baumannii 649 measured after 24 hrs in presence of 25% human serum by microtiter dilution method; assay type: functional; details: Acinetobacter baumannii, 649, 24 h; outline: as §1
[3] = Therapeutic index, ratio of HC50 for human RBC to MIC for polymyxin B/colistin-resistant Acinetobacter baumannii M89963; assay type: toxicity; details: human red blood cells, read-out: TI
Outline: (§2)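 T.I. = HC50/MIC. For HC50, peptide (quantified by amino acid analysis) was two-fold serially diluted over 12 concentrations up to 1000 μg/mL. It was incubated with 1% fresh human erythrocytes in PBS, pH 7.4, for 18 h at 37 °C. After 800g centrifugation, hemoglobin was read at 570 nm against water (100%) and no-peptide (0%) controls. HC50 came from a lysis-versus-concentration plot, average of 3 replicates.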

Acinetobacter baumannii [4] = experiment: Antibacterial activity against Acinetobacter baumannii 649 measured after 24 hrs by microtiter dilution method; assay type: functional; details: Acinetobacter baumannii, 649, 24 h
Outline: (§3)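 Broth microdilution in Mueller-Hinton (MH) medium. […] Plates were incubated 24 h at 37 °C. MIC was the lowest peptide concentration that inhibited growth, based on three sets of replicates.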

[5] = Therapeutic index, ratio of HC50 for human RBC to MIC for polymyxin B/colistin-resistant Acinetobacter baumannii M89955; assay type: toxicity; details: human red blood cells, read-out: TI; outline: as §2
[6] = Therapeutic index, ratio of HC50 for human RBC to MIC for polymyxin B/colistin-resistant Acinetobacter baumannii M89953; assay type: toxicity; details: human red blood cells, read-out: TI; outline: as §2
[7] = Therapeutic index, ratio of HC50 for human RBC to MIC for polymyxin B/colistin-resistant Acinetobacter baumannii M89951; assay type: toxicity; details: human red blood cells, read-out: TI; outline: as §2
[8] = Therapeutic index, ratio of HC50 for human RBC to MIC for polymyxin B/colistin-resistant Acinetobacter baumannii M89952; assay type: toxicity; details: human red blood cells, read-out: TI; outline: as §2
[9] = Therapeutic index, ratio of HC50 for human RBC to MIC for polymyxin B/colistin-resistant Acinetobacter baumannii M89949; assay type: toxicity; details: human red blood cells, read-out: TI; outline: as §2
[10] = Hemolytic activity against human RBC measured after 18 hrs by spectrophotometric method; assay type: ADME, cell-based, Erythrocyte; details: human red blood cells (erythrocytes)
Outline: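 Peptide (amount by amino acid analysis), two-fold serial dilutions at 12 concentrations up to 1000 μg/mL, with 1% human erythrocytes in PBS pH 7.4, 37 °C, 18 h. Unlysed cells removed by centrifugation (800g); hemoglobin read at 570 nm. Water-lysed cells = 100%, no-peptide cells = 0%. HC50 from plot of % lysis vs concentration (μM), average of 3 replicates.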

[11] = Therapeutic index, ratio of HC50 for human RBC to MIC for polymyxin B/colistin-resistant Acinetobacter baumannii M89941; assay type: toxicity; details: human red blood cells, read-out: TI; outline: as §2
Acinetobacter baumannii [12] = experiment: Antibacterial activity against Acinetobacter baumannii isolate 1001611 measured after 24 hrs by microtiter dilution method; assay type: functional; details: isolate 1001611, 24 h; outline: as §3
Acinetobacter baumannii [13] = experiment: Antibacterial activity against Acinetobacter baumannii isolate 1007660 measured after 24 hrs by microtiter dilution method; assay type: functional; details: isolate 1007660, 24 h; outline: as §3
Acinetobacter baumannii [14] = experiment: Antibacterial activity against Acinetobacter baumannii isolate 1021371 measured after 24 hrs by microtiter dilution method; assay type: functional; details: isolate 1021371, 24 h; outline: as §3
Acinetobacter baumannii [15] = experiment: Antibacterial activity against Acinetobacter baumannii isolate 952654 measured after 24 hrs by microtiter dilution method; assay type: functional; details: isolate 952654, 24 h; outline: as §3
Acinetobacter baumannii [16] = experiment: Antibacterial activity against Acinetobacter baumannii isolate 9383370 measured after 24 hrs by microtiter dilution method; assay type: functional; details: isolate 9383370, 24 h; outline: as §3
Acinetobacter baumannii [17] = experiment: Antibacterial activity against Acinetobacter baumannii isolate 961997 measured after 24 hrs by microtiter dilution method; assay type: functional; details: isolate 961997, 24 h; outline: as §3
Acinetobacter baumannii [18] = experiment: Antibacterial activity against Acinetobacter baumannii isolate 1002956 measured after 24 hrs by microtiter dilution method; assay type: functional; details: isolate 1002956, 24 h; outline: as §3
Acinetobacter baumannii [19] = experiment: Antibacterial activity against Acinetobacter baumannii isolate 977751 measured after 24 hrs by microtiter dilution method; assay type: functional; details: isolate 977751, 24 h; outline: as §3
Acinetobacter baumannii [20] = experiment: Antibacterial activity against Acinetobacter baumannii isolate 1035166 measured after 24 hrs by microtiter dilution method; assay type: functional; details: isolate 1035166, 24 h; outline: as §3
Acinetobacter baumannii [21] = experiment: Antibacterial activity against Acinetobacter baumannii isolate 1010282 measured after 24 hrs by microtiter dilution method; assay type: functional; details: isolate 1010282, 24 h; outline: as §3
Acinetobacter baumannii [22] = experiment: Antibacterial activity against Acinetobacter baumannii isolate 1010245 measured after 24 hrs by microtiter dilution method; assay type: functional; details: isolate 1010245, 24 h; outline: as §3
Acinetobacter baumannii [23] = experiment: Antibacterial activity against Acinetobacter baumannii isolate 1017395 measured after 24 hrs by microtiter dilution method; assay type: functional; details: isolate 1017395, 24 h; outline: as §3
Acinetobacter baumannii [24] = experiment: Antibacterial activity against Acinetobacter baumannii isolate 968886 measured after 24 hrs by microtiter dilution method; assay type: functional; details: isolate 968886, 24 h; outline: as §3
Acinetobacter baumannii [25] = experiment: Antibacterial activity against Acinetobacter baumannii isolate 964304 measured after 24 hrs by microtiter dilution method; assay type: functional; details: isolate 964304, 24 h; outline: as §3
Acinetobacter baumannii [26] = experiment: Antibacterial activity against Acinetobacter baumannii isolate 963659 measured after 24 hrs by microtiter dilution method; assay type: functional; details: isolate 963659, 24 h; outline: as §3
Acinetobacter baumannii [27] = experiment: Antibacterial activity against Acinetobacter baumannii isolate 963618 measured after 24 hrs by microtiter dilution method; assay type: functional; details: isolate 963618, 24 h; outline: as §3
Acinetobacter baumannii [28] = experiment: Antibacterial activity against Acinetobacter baumannii isolate 1018887 measured after 24 hrs by microtiter dilution method; assay type: functional; details: isolate 1018887, 24 h; outline: as §3
Acinetobacter baumannii [29] = experiment: Antibacterial activity against Acinetobacter baumannii isolate 1035794 measured after 24 hrs by microtiter dilution method; assay type: functional; details: isolate 1035794, 24 h; outline: as §3
Acinetobacter baumannii [30] = experiment: Antibacterial activity against Acinetobacter baumannii isolate 981650 measured after 24 hrs by microtiter dilution method; assay type: functional; details: isolate 981650, 24 h; outline: as §3
Acinetobacter baumannii [31] = experiment: Antibacterial activity against Acinetobacter baumannii isolate 965463 measured after 24 hrs by microtiter dilution method; assay type: functional; details: isolate 965463, 24 h; outline: as §3
Acinetobacter baumannii [32] = experiment: Antibacterial activity against polymyxin B/colistin-resistant Acinetobacter baumannii M89963 measured after 24 hrs by microtiter dilution method; assay type: functional; details: M89963, 24 h; outline: as §3
Acinetobacter baumannii [33] = experiment: Antibacterial activity against polymyxin B/colistin-resistant Acinetobacter baumannii M89955 measured after 24 hrs by microtiter dilution method; assay type: functional; details: M89955, 24 h; outline: as §3
Acinetobacter baumannii [34] = experiment: Antibacterial activity against polymyxin B/colistin-resistant Acinetobacter baumannii M89953 measured after 24 hrs by microtiter dilution method; assay type: functional; details: M89953, 24 h; outline: as §3
Acinetobacter baumannii [35] = experiment: Antibacterial activity against polymyxin B/colistin-resistant Acinetobacter baumannii M89952 measured after 24 hrs by microtiter dilution method; assay type: functional; details: M89952, 24 h; outline: as §3
Acinetobacter baumannii [36] = experiment: Antibacterial activity against polymyxin B/colistin-resistant Acinetobacter baumannii M89951 measured after 24 hrs by microtiter dilution method; assay type: functional; details: M89951, 24 h; outline: as §3
Acinetobacter baumannii [37] = experiment: Antibacterial activity against polymyxin B/colistin-resistant Acinetobacter baumannii M89949 measured after 24 hrs by microtiter dilution method; assay type: functional; details: M89949, 24 h; outline: as §3
Acinetobacter baumannii [38] = experiment: Antibacterial activity against polymyxin B/colistin-resistant Acinetobacter baumannii M89941 measured after 24 hrs by microtiter dilution method; assay type: functional; details: M89941, 24 h; outline: as §3

Compound: CC(=O)N[C@H](CCCCN)C(=O)N[C@H](CC(C)C)C(=O)N[C@@H](CN)C(=O)N[C@H](CO)C(=O)N[C@H](CC(C)C)C(=O)N[C@H](CC(C)C)C(=O)N[C@@H](CN)C(=O)N[C@@H](C(=O)N[C@H](CC(C)C)C(=O)N[C@H](CO)C(=O)N[C@@H](CN)C(=O)N[C@H](C)C(=O)N[C@H](C)C(=O)N[C@H](C)C(=O)N[C@H](C)C(=O)N[C@H](C)C(=O)N[C@H](CC(C)C)C(=O)N[C@@H](CN)C(=O)N[C@@H](C(=O)N[C@H](CC(C)C)C(=O)N[C@H](CC(C)C)C(=O)N[C@@H](CN)C(=O)N[C@H](C)C(=O)N[C@H](CC(C)C)C(=O)N[C@H](CO)C(=O)N[C@@H](CN)C(N)=O)[C@H](C)O)[C@H](C)O (Ac-[dK][dL][Dap][dS][dL][dL][Dap][dT][dL][dS][Dap][dA][dA][dA][dA][dA][dL][Dap][dT][dL][dL][Dap][dA][dL][dS][Dap]-NH2)
- Ratio (Acinetobacter baumannii [1]): 4 - 16
- MIC (Acinetobacter baumannii [2]): 12.5 µM
- selectivity ratio [3]: 2.2
- MIC (Acinetobacter baumannii [4]): 0.8 µM (≈ 2 µg/mL)
- selectivity ratio [5]: 2.2
- selectivity ratio [6]: 2.2
- selectivity ratio [7]: 2.2
- selectivity ratio [8]: 2.2
- selectivity ratio [9]: 2.2
- HC50 at 18 h [10]: 2900 nM
- selectivity ratio [11]: 2.2
- MIC (Acinetobacter baumannii [12]): 1.6 µM (≈ 4 µg/mL)
- MIC (Acinetobacter baumannii [13]): 3.2 µM (≈ 8 µg/mL)
- MIC (Acinetobacter baumannii [14]): 0.8 µM (≈ 2 µg/mL)
- MIC (Acinetobacter baumannii [15]): 6.4 µM (≈ 16 µg/mL)
- MIC (Acinetobacter baumannii [16]): 1.6 µM (≈ 4 µg/mL)
- MIC (Acinetobacter baumannii [17]): 3.2 µM (≈ 8 µg/mL)
- MIC (Acinetobacter baumannii [18]): 1.6 µM (≈ 4 µg/mL)
- MIC (Acinetobacter baumannii [19]): 0.8 µM (≈ 2 µg/mL)
- MIC (Acinetobacter baumannii [20]): 3.2 µM (≈ 8 µg/mL)
- MIC (Acinetobacter baumannii [21]): 1.6 µM (≈ 4 µg/mL)
- MIC (Acinetobacter baumannii [22]): 0.8 µM (≈ 2 µg/mL)
- MIC (Acinetobacter baumannii [23]): 3.2 µM (≈ 8 µg/mL)
- MIC (Acinetobacter baumannii [24]): 1.6 µM (≈ 4 µg/mL)
- MIC (Acinetobacter baumannii [25]): 3.2 µM (≈ 8 µg/mL)
- MIC (Acinetobacter baumannii [26]): 3.2 µM (≈ 8 µg/mL)
- MIC (Acinetobacter baumannii [27]): 1.6 µM (≈ 4 µg/mL)
- MIC (Acinetobacter baumannii [28]): 3.2 µM (≈ 8 µg/mL)
- MIC (Acinetobacter baumannii [29]): 1.6 µM (≈ 4 µg/mL)
- MIC (Acinetobacter baumannii [30]): 1.6 µM (≈ 4 µg/mL)
- MIC (Acinetobacter baumannii [31]): 3.2 µM (≈ 8 µg/mL)
- MIC (Acinetobacter baumannii [32]): 1.6 µM (≈ 4 µg/mL)
- MIC (Acinetobacter baumannii [33]): 1.6 µM (≈ 4 µg/mL)
- MIC (Acinetobacter baumannii [34]): 1.6 µM (≈ 4 µg/mL)
- MIC (Acinetobacter baumannii [35]): 1.6 µM (≈ 4 µg/mL)
- MIC (Acinetobacter baumannii [36]): 0.8 µM (≈ 2 µg/mL)
- MIC (Acinetobacter baumannii [37]): 0.8 µM (≈ 2 µg/mL)
- MIC (Acinetobacter baumannii [38]): 1.6 µM (≈ 4 µg/mL)
